We go through one compound from ChEMBL document CHEMBL4270573, “Novel nicotinoyl pyrazoline derivates bearing N-methyl indole moiety as antitumor agents: Design, synthesis and evaluation” (Eur J Med Chem, 2018).

The test system of one series is Mus musculus. Put plainly: Toxicity in nude mouse xenografted with human HeLa cells assessed as change in mouse kidney weight at 10 to 20 mg/kg, ip after 14 days. Conditions: in vivo, 336 h. The format is organism-based. On the technique in general: Xenograft models place foreign cells or tissue in a host animal.
For series [1], the system named is HepG2. Put plainly: Cell cycle arrest in human HepG2 cells assessed as accumulation at G2/M phase at 0.060 uM after 24 hrs by propidium iodide staining based flow cytometric analysis (reference value: 20.17%). Type of series: functional. The method, boiled down: (§1)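 HepG2 and HeLa cells were exposed to 0, 0.020, 0.040, 0.060, 0.080 or 0.10 µM for 6, 12 or 24 h. DNA content was stained with propidium iodide and analysed by flow cytometry to give the percentage of cells in G0/G1, S and G2/M phases; sub-G1 cells were also recorded.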
For orientation: Flow cytometry measures light scatter and fluorescence of single cells or particles in a stream.

Series [2] concerns HeLa. As to the kind of experiment: Antitumor activity against human HeLa cells xenografted in nude mouse assessed as tumor weight at 10 mg/kg, ip after 14 days (reference value: 1.54 g). The format is functional.
Series [3] relates to HeLa. Put plainly: Cell cycle arrest in human HeLa cells assessed as accumulation at G0/G1 phase at 0.020 uM after 24 hrs by propidium iodide staining based flow cytometric analysis (reference value: 66.26%). Type of series: functional. The method, boiled down: as §1
Series [4] concerns HeLa. Put plainly: Antitumor activity against human HeLa cells xenografted in nude mouse assessed as tumor volume at 20 mg/kg, ip after 14 days (reference value: 2292.17 mm3). Type of series: functional.
Series [5] relates to HepG2. Put plainly: Induction of apoptosis in human HepG2 cells assessed as early apoptotic cells at 0.020 uM after 24 hrs by Annexin V-FITC/propidium iodide staining based flow cytometric analysis (reference value: 2.31%). Type of series: functional. The method, boiled down:
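HepG2 and HeLa cells were exposed to 0, 0.02, 0.040, 0.060, 0.080 and 0.10 µM for 6, 12 and 24 h. Cells were double-stained with Annexin V-FITC/PI and read by flow cytometry. Apoptotic rate was the percentage of FITC-positive cells, counting early plus late apoptotic.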

As for `COc1cccc(C2=NN(C(=O)c3ccc(C)nc3)C(c3cn(C)c4ccc(OC)cc34)C2)c1` (stereo unspecified), the Activity entry with Mus musculus is “Non-Toxic”; in the series on HepG2 [1], 41.92%; with HeLa [2], 0.91 g; in the series on HeLa [3], 66.95%; with HeLa [4], 881.93 mm3; with HepG2 [5], 3.18%.
